# Screening data as filed in PubChem.
# Sampled rows, rich in hits. Any-hit rate of the full collection: about 0.58%.
# V1R ag counter: agonists of human V1a receptor, primary screen, counter-screen for OXTR agonist project, fluorescence, CHO-V1R cells. Fluo-8 calcium fluorescence, agonist mode; 0% DMSO, 100% 3 nM vasopressin. activation, % at 3 µM. 320,000 tested, 0.25% active. AID 2797, 2010;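 active = activation above the mean activation of all tested compounds plus 3 SD, per screening run, cut at about 20% in these data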;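 note: signal is peak over basal fluorescence ratio across a 100 second FLIPR read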
# Target sequence (P37288 whole entry, looked up): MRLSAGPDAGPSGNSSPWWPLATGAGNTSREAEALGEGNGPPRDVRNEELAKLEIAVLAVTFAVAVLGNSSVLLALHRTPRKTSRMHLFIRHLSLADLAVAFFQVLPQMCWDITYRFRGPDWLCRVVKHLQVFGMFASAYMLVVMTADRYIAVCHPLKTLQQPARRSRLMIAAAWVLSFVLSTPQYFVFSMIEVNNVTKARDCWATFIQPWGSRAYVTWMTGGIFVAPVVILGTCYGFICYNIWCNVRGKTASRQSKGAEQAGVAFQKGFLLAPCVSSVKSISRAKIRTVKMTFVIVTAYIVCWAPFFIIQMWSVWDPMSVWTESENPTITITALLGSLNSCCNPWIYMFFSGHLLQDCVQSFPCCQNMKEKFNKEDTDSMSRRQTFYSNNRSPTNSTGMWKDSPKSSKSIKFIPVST
# OXTR agonist: human OXTR agonists, primary screen, fluorescence, CHO-OTR cells, Fluo-8 calcium. Fluo-8 calcium fluorescence; normalized: DMSO 0%, oxytocin 100%. activation, % at 3 µM. 320,000 tested, 0.32% active;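 active = activation above the mean of all tested compounds plus 3 SD, cutoff set per screening run, cut at about 20% in these data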;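 note: peak over basal fluorescence ratio from a 100 s FLIPR kinetic read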
# OXTR potentiate: human OXTR potentiators, primary screen, fluorescence, CHO-OTR cells, Fluo-8 calcium. Oxytocin receptor (Homo sapiens), P30559. Fluo-8 calcium fluorescence, potentiator mode; 0% = oxytocin EC15, 100% = EC100. activation, % at 3 µM. 320,000 tested, 0.061% active. AID 2445, 2010;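 active = activation above that plate's cutoff, the mean activation of tested compounds plus 3 SD, cut at about 6.6% in these data, passing the limit was not always enough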;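 note: 100% uses oxytocin at 75 nM as the full agonist control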
#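 Assay system: CHO-OTR cells, human receptor / Also added: oxytocin at about EC15, sub-maximal agonist stimulus / Dosing: single dose, 3.0 µM nominal final compound concentration / Incubation: 6 min pre-incubation, 100 s read / Technique: Fluo-8 calcium dye fluorescence / Read-out: % activation vs EC15 and EC100 oxytocin / Benchmarks: EC15 oxytocin low, 75 nM oxytocin high / Replicates: singlicate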
# TRPML3 agonist: human TRPML3 channel agonists, primary screen, cell-based, HEK293 TRPML3-YFP, Fluo-8 calcium fluorescence, 3 µM; activation, % at 3 µM; 100% = the carbachol control signal; 220,000 tested, 0.29% active; AID 1448, 2008; Mucolipin-3 (Homo sapiens), Q8TDD5;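 active = activation above its plate's cutoff, the mean activation of the plate's test wells plus 3 SD, cut at about 12% in these data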;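 note: 0% = DMSO only wells and 100% = carbachol wells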
#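 Test system – HEK293 line with stable expression of human TRPML3-YFP channel · Control set – carbachol 87 µM final as high control (100%), DMSO as low control (0%) · Signal – Fluo-8 calcium dye fluorescence, ex 470-495, em 515-575 nm · Incubation – 1-h 37 °C dye load, 5-s basal, 120-s post-compound reads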
# zfTRPN1 agonist: zebrafish TRPN1 channel agonists, primary screen, cell-based, HEK293, calcium fluorescence | 220,000 tested, 0.18% active | HEK293 zebrafish TRPN1-YFP, Fluo-8 calcium fluorescence; 100% = response to 87 µM carbachol | activation, % at 3 µM | AID 1424, 2008 | transient receptor potential cation channel N1 (TRPN1/NompC), Danio rerio;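 active = activation above its plate's cutoff, the mean activation of test wells on that plate plus 3 SD, cut at about 19% in these data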;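 note: 0% = DMSO alone and 100% = 87 µM carbachol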
#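 Material: zebrafish TRPN1-YFP in HEK293 cells; Doses: single test compound dose, 3 µM nominal, 0.3% DMSO; Timing: dye loading 1 h at 37 °C, then 30 min room temperature; Technique: intracellular calcium fluorescence with Fluo-8; Benchmarks: high carbachol 87 µM, low DMSO alone.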
# TRPN1 ag 2: zebrafish TRPN1 channel agonists, counter-screen for TRPML3 agonist project, cell-based, HEK293 TRPN1-YFP, Fluo-8 calcium; 310 tested, 10% active; activation, % at 3 µM; AID 1525, 2009; shares compounds with TRPML3 agonist; Fluo-8 calcium fluorescence; scaled: carbachol wells 100%, DMSO wells 0%;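 active = mean activation over replicates above a set limit taken from the earlier TRPN1 channel primary screen, cut at about 19% in these data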;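 note: 100% = carbachol and 0% = 0.3% DMSO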
# TRPML3 confirm: human TRPML3 channel agonists, confirmation, cell-based, HEK293 TRPML3-YFP, Fluo-8 calcium, triplicate. 310 tested, 80% active. activation, % at 3 µM. AID 1526, 2009. shares compounds with TRPML3 agonist. Fluo-8 calcium fluorescence; 100% set by carbachol, 0% by DMSO;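 active = activation above a set limit derived from the earlier primary screen, cut at about 12% in these data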
# * = called active by the depositor; . = no result shown.
SMILES,V1R ag counter,OXTR agonist,OXTR potentiate,TRPML3 agonist,zfTRPN1 agonist,others
N#C/C(=C\c1cn(CCOc2ccccc2)c2ccccc12)C(=O)NCC1CCCO1 (stereo unspecified),3,2,-8,25*,0,TRPN1 ag 2=1;TRPML3 confirm=11
CN(CC(O)Cn1cnc2c1c(=O)n(C)c(=O)n2C)c1ccccc1 (stereo unspecified),3,4,-7,1,3,
Cc1ccc(S(=O)(=O)N(C)c2cc(S(=O)(=O)N3CCC(C)CC3)c(C)cc2C)cc1,-1,1,-14,40*,-1,TRPN1 ag 2=-1;TRPML3 confirm=73*
CN(C)c1ccc(/C=C/C(=O)c2ccc3c(c2)OCO3)cc1,77*,75*,-12,.,.,
Cc1[nH]c(=O)c(C#N)c(C)c1CCC(=O)NCc1cccc(C(F)(F)F)c1,0,-1,-9,.,.,
CN(C)S(=O)(=O)N1CCN(c2cc(Cl)ccc2Cl)CC1,0,-1,-11,16*,-1,TRPN1 ag 2=-2;TRPML3 confirm=18*
CCN(CC)c1ccc2cc(-c3nnc(-c4ccccc4)o3)c(=O)oc2c1,50*,42*,-17,12*,19,TRPN1 ag 2=248*;TRPML3 confirm=177*
Cc1cc(C)c(C2=NOC3C4CCC(C4)C23)c(C)c1 (stereo unspecified),-1,-2,-1,24*,-1,TRPN1 ag 2=-2;TRPML3 confirm=104*
COC(=O)c1ccc(Cl)cc1N(Cc1c(F)cccc1Cl)S(C)(=O)=O,-1,-4,-3,70*,4,TRPN1 ag 2=11;TRPML3 confirm=84*
COc1ccc(S(=O)(=O)N2CCCC2)c(Cl)c1Cl,0,-1,3,11*,-1,TRPN1 ag 2=0;TRPML3 confirm=4
C=C(C)CN1CCN(S(=O)(=O)c2ccc(C)c(N(C)S(=O)(=O)c3ccc(C)cc3)c2C)CC1,0,-1,-6,60*,2,TRPN1 ag 2=-1;TRPML3 confirm=78*
O=C(NC(=O)c1ccccc1O)c1ccc(C(F)(F)F)cc1,18,14,-21,2,6,
CCOc1ccc(NC(=O)c2ccccc2NS(=O)(=O)c2ccc(F)cc2)c([N+](=O)[O-])c1,7,7,-12,15*,1,TRPN1 ag 2=10;TRPML3 confirm=34*
COc1ccc(C)cc1-n1nnnc1SCC(=O)NC1CCS(=O)(=O)C1 (stereo unspecified),1,-1,-1,.,.,
COc1ccc(CNc2ncnc3c2[nH]c2cc(OC)c(OC)cc23)cc1,1,1,-12,3,4,
CCN(CCO)c1ccc(N=Nc2cc(C)[nH]n2)cc1,1,2,3,0,2,
Cc1cc(NCc2ccccc2)c2ccccc2n1,4,0,-2,.,.,
CC1=CC(=O)C(C(C)C)=C/C1=N/OS(=O)(=O)c1ccccc1,12,5,-18,19*,16,TRPN1 ag 2=14;TRPML3 confirm=23*
CSc1nsc(SC)c1C(=O)N1CCN(S(=O)(=O)c2ccc(C)cc2)C1C(C)C (stereo unspecified),0,-2,-13,46*,-1,TRPN1 ag 2=-2;TRPML3 confirm=26*
CC1=CC(=O)C=C(C)C1=NOS(=O)(=O)c1ccccc1,.,.,.,7,4,
CC1CCCCC1NC(=O)CN1C(=O)CSc2cc(S(=O)(=O)N3CCCCCC3)ccc21 (stereo unspecified),-2,-3,-10,33*,-1,TRPN1 ag 2=-1;TRPML3 confirm=8
Nc1nnc(SCC(=O)NNC(=O)c2ccccc2F)s1,2,2,-2,.,.,
CC(=O)c1ccc(NC(=S)NC(C)c2ccc(Cl)cc2Cl)cc1 (stereo unspecified),24*,25*,-13,14*,16,TRPN1 ag 2=17;TRPML3 confirm=9
CCNC(=S)N(Cc1cccs1)Cc1cc2cc(OCC)ccc2[nH]c1=O,0,-1,-14,17*,1,TRPN1 ag 2=-1;TRPML3 confirm=16*
O=C(c1ccc(S(=O)(=O)Nc2cccc(C(F)(F)F)c2)cc1)N1CCOCC1,5,1,-15,.,.,
SMILES,V1R ag counter,OXTR agonist,OXTR potentiate,TRPML3 agonist,zfTRPN1 agonist,others
CC(=O)Nc1ccc([C@H]2[C@H](C)CC[C@H]3C(=O)N4[C@@H](CC[C@@H](C)[C@@H]4c4ccc(NC(C)=O)cc4)C(=O)N32)cc1,1,0,-14,0,1,
CN(C)c1ccc(/C=C(/C(=O)c2ccc(Cl)cc2Cl)n2cncn2)cc1,29*,21*,-14,12*,15,TRPN1 ag 2=22*;TRPML3 confirm=12*
CCN(CC)c1ccc2cc(-c3nnc(-c4ccc(Br)cc4)o3)c(=O)oc2c1,.,.,.,4,6,
CCOC(=O)c1c(NC(=O)COC(=O)c2ccccn2)sc(C)c1C,2,0,-3,.,.,
COc1ccc(/C(N)=N/OC(=O)CN(C)S(=O)(=O)c2ccc(C)cc2)cc1,.,.,.,84*,-1,
COC(=O)CN(c1nc(C)cc(OC)n1)S(=O)(=O)c1ccccc1,.,.,.,0,0,
COc1c(S(=O)(=O)N2CCCC2)ccc(Cl)c1Cl,0,-1,-7,12*,0,TRPN1 ag 2=0;TRPML3 confirm=8
CC(c1ccccc1)C1CC(=O)N(C2CCCCC2)C1=O (stereo unspecified),-2,-2,-6,27*,-1,TRPN1 ag 2=0;TRPML3 confirm=25*
O=C(COC(=O)/C=C/c1cccc(Cl)c1Cl)Nc1ccc2[nH]c(=O)[nH]c2c1,1,1,5,.,.,
Cc1ccc(OC(=O)CCC(=O)Nc2ccc(C)c(C)c2)cc1,4,0,-6,.,.,
CC(C)CNC(=O)C(=O)NNC(=O)c1ccco1,0,0,-4,1,-1,
CN(C)S(=O)(=O)c1cc([N+](=O)[O-])ccc1N1CCCCCC1,-1,-1,-12,16*,-1,TRPN1 ag 2=1;TRPML3 confirm=14*
CCc1c(C)sc(NC(=S)N2CC(C)OC(C)C2)c1C(=O)OC (stereo unspecified),-1,-2,-4,0,0,
